In publication PMC7591420 (Targeted Oncology, 2020):
Like-named read-outs stand apart in the source and are kept apart here.

What was measured:
[1] = tested on: patients; details: cited from earlier work
[2] = tested on: patients with advanced solid tumors; format: in vivo, human; details: all cohorts
In short: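 Open-label, non-randomized multicenter escalation plus expansion, 28-day cycles. PI3K inhibitor 0.2–0.8 mg/kg IV over 1 h on days 1, 8, 15 or 1, 8, 15, 22 (max 65 mg); MEK inhibitor 30–50 mg BID orally, continuous from day 4 or 4 days on/3 off from day 6. DLTs assessed in cycle 1; adverse events graded by NCI CTCAE v4.0.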

[3] = Plasma pharmacokinetics of copanlisib; format: in vivo, human; details: for Cmax / AUC(0-t): human, plasma, intravenous, cycle 1 day 1, copanlisib alone, geometric mean (% CV); for AUC(0-t): AUC(0–25)
[4] = copanlisib 0.4 mg/kg as monotherapy; cited from earlier work
[5] = tested on: patients with solid tumors; details: intravenous monotherapy; cited from earlier work
[6] = Plasma pharmacokinetics of refametinib; format: in vivo, human; details: for AUC(0-t) / Cmax: human, plasma, oral, cycle 1 day 14, refametinib alone, geometric mean (% CV); for AUC(0-t): AUC(0–8)
[7] = tested on: patients with advanced cancer; details: cited from earlier work
[8] = 0.4 mg/kg, cohort 2C: copanlisib 0.4 mg/kg weekly, refametinib 30 mg BID
[9] = 0.4 mg/kg, expansion cohort: copanlisib 0.4 mg/kg weekly, refametinib 30 mg BID
[10] = 30 mg, cohort 2C: copanlisib 0.4 mg/kg weekly, refametinib 30 mg BID
[11] = 30 mg, expansion cohort: copanlisib 0.4 mg/kg weekly, refametinib 30 mg BID

For `O=C(NOCCO)c1cc(CN2OCCCC2=O)c(F)c(F)c1Nc1ccc(I)cc1F` [RO4987655], the “incidence of ophthalmologic toxicities” value [1] is listed as 27%.
For `COc1c(OCCCN2CCOCC2)ccc2c1N=C(NC(=O)c1cnc(N)nc1)N1CCN=C21` [copanlisib], the “Patients with dose modifications attributed to copanlisib-related TEAEs” value ([2]; N = 64) was 39.1%, the “Patients with TEAEs considered related to copanlisib” value ([2]; N = 64, given with refametinib) was 93.8% and the Cmax ([3]; 0.2 mg/kg, cohort 1: copanlisib 0.2 mg/kg 3 weeks on/1 week off, refametinib 30 mg BID) was 126 ng/mL. The AUC(0-t) [3, 8] was 725 ng·h/mL, the AUC(0-t) [3, 9] was 890 ng·h/mL and the Cmax [3, 8] was 241 ng/mL. For the same compound, the Cmax [3, 9] was 312 ng/mL, the Cmax ([3]; cohort 2) was 189 ng/mL and the “median time of Cmax, range over cohorts” value ([3]; single infusion 0.2–0.8 mg/kg, cycle 1, day 1) was 0.50 to 1.03 h. For the same compound, the “copanlisib Cmax and AUC(0–25), day 1 (alone) versus day 15 (with refametinib)” value ([3]; within each cohort) was “comparable between day 1 and day 15”, the “activity of 0.4 mg/kg versus 0.8 mg/kg” value [4] was “less active than 0.8 mg/kg” and the “maximum tolerated dose (MTD), single agent” value [5] was 0.8 mg/kg.
With `COc1cc(F)c(F)c(Nc2ccc(I)cc2F)c1NS(=O)(=O)C1(C[C@H](O)CO)CC1` [refametinib] the AUC(0-t) ([6]; 30 mg, cohort 1: copanlisib 0.2 mg/kg 3 weeks on/1 week off, refametinib 30 mg BID) was 2510 ng·h/mL, the AUC(0-t) ([6]; 30 mg, cohort 2B: copanlisib 0.6 mg/kg 3 weeks on/1 week off, refametinib 30 mg BID) was 3750 ng·h/mL and the AUC(0-t) [6, 10] was 4770 ng·h/mL. It also gave an AUC(0-t) ([6]; 30 mg, cohort 3A: copanlisib 0.8 mg/kg 3 weeks on/1 week off, refametinib 30 mg BID) of 4530 ng·h/mL, an AUC(0-t) [6, 11] of 5310 ng·h/mL and a Cmax [6, 10] of 873 ng/mL. The Cmax [6, 11] was 845 ng/mL, the AUC(0-t) ([6]; cohort 2) was 5110 ng·h/mL and the Cmax ([6]; cohort 2) was 943 ng/mL. For the same compound, the “median time of Cmax, range over cohorts” value ([6]; multiple doses of refametinib 30 mg or 50 mg BID) was 1.50 to 4.00 h, the “Patients with dose modifications attributed to refametinib-related TEAEs” value ([2]; N = 64) was 53.1% and the “Patients with TEAEs considered related to refametinib” value ([2]; N = 64, given with copanlisib) was 95.3%. The “MTD, single agent” value ([7]; oral, twice daily (BID), monotherapy) was 50 mg, the partial response rate ([7]; refametinib monotherapy) was 2% and the stable disease ([7]; refametinib monotherapy) was 16%.
For `CC(=O)Nc1cccc(-n2c(=O)n(C3CC3)c(=O)c3c(Nc4ccc(I)cc4F)n(C)c(=O)c(C)c32)c1` [trametinib], the “incidence of ophthalmologic toxicities” value ([1]; all-cause) is given as 19%.
